The target in assay [1] is Beta-lactamase (Escherichia coli K-12) (UniProt P00811). In words: Percentage inhibition against beta-Lactamase in the absence of detergent Triton X-100 was determined at a concentration of 20 uM. An outline of the steps:
(§1)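 AmpC β-lactamase (expressed and purified from E. coli) assayed in 50 mM KPi, pH 7.0, at room temperature. Enzyme and inhibitor were preincubated for 5 min before the nitrocefin substrate (200 μM) was added, and hydrolysis was followed kinetically. For the detergent lines, Triton X-100, made fresh daily as a 1% (v/v) stock in 50 mM KPi, was used at a final 0.01%.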

Assay [2] shares this target. Put plainly: Percentage inhibition against beta-Lactamase in the presence of detergent 0.01% Triton X-100 was determined at a concentration of 20 uM. The essentials: as §1
For assay [3], the target named is T1, Beta-lactamase (Escherichia coli K-12, UniProt P00811). In words: Inhibitory activity against Amp C beta-Lactamase.
Assay [4] deals with Beta-lactamase (Escherichia coli K-12) (UniProt P00811). In words: Percentage inhibition against beta-Lactamase in the absence of detergent Triton X-100 was determined at a concentration of 25 uM. An outline of the steps: (§2)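 AmpC β-lactamase (E. coli-expressed, purified) assayed in 50 mM KPi, pH 7.0, at room temperature. Enzyme and inhibitor preincubated 5 min before substrate addition. Inhibitors were typically diluted from 10 mM DMSO stocks into KPi. Where present, Triton X-100 was at 0.01% final, from a 1% (v/v) stock in 50 mM KPi freshly prepared daily.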

Assay [5] shares this target. Put plainly: Percentage inhibition of Beta-lactamase at KPi (Potassium Phosphate) stock concentration of 5.9 uM. An outline of the steps: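 Compound dissolved directly in 50 mM KPi with no DMSO, stock level set by UV–vis spectra correlated with DMSO-diluted solutions. Tested against AmpC β-lactamase in 50 mM KPi, pH 7.0, room temperature, with 5 min enzyme–inhibitor preincubation. Value reported as percent inhibition.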

Assay [6] has the same target. Put plainly: Percentage inhibition against beta-Lactamase in the presence of detergent 0.01% Triton X-100 was determined at a concentration of 25 uM. The essentials:
as §2

Assay [7] has the same target. Conditions: 30 uM.
In assay [8] the target is T1, Beta-lactamase. In words: Inhibitory activity against Beta-lactamase from DMSO stock was determined.
Assay [9] has as its target Beta-lactamase (Escherichia coli K-12) (UniProt P00811). In words: Percentage inhibition against beta-Lactamase in the absence of detergent Triton X-100 was determined at a concentration of 0.6 uM. The essentials: as §1
The target is the same in assay [10]. Put plainly: Percentage inhibition against beta-Lactamase in the presence of detergent 0.01% Triton X-100 was determined at a concentration of 0.6 uM. The essentials:
as §1

Assay [11] shares this target. Put plainly: Percentage inhibition against beta-Lactamase in the absence of detergent Triton X-100 was determined at a concentration of 5 uM. The essentials: as §2
Assay [12] has the same target. In words: Percentage inhibition against beta-Lactamase in the presence of detergent 0.01% Triton X-100 was determined at a concentration of 5 uM. An outline of the steps:
as §2

Each structure is given as a SMILES string.

As usually defined, the inhibition is the share of the control response that was lost under treatment. One may read the IC50 as the midpoint of a concentration-inhibition curve. Read a low IC50 as greater potency in that assay.

T1 sequence (P00811 whole entry): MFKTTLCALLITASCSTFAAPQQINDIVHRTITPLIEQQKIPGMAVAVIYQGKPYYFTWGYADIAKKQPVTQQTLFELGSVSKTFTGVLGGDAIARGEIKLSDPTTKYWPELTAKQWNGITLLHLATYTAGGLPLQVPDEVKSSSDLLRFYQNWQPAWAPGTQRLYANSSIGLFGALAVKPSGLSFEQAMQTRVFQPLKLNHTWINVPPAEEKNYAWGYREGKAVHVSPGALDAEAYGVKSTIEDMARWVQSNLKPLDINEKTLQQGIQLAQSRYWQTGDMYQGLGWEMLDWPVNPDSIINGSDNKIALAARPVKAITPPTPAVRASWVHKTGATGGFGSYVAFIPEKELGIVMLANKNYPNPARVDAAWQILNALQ
Sequence of Beta-lactamase (Escherichia coli K-12) (P00811 whole entry): as above

Take `Oc1ccc(/N=N/c2ccc(Br)cc2)cc1`: the inhibition in assay [1] came out at 91%; in [2], 10%.
With `O=C1NCc2c1c1c3ccccc3[nH]c1c1[nH]c3ccccc3c21` [STAUROSPORINONE], the inhibition came out at 80% in assay [1] and 17% in assay [2]. Moreover, on Beta-lactamase [3], the midpoint of inhibition, the IC50, lay at 8 µM.
For the compound `O=c1c(O)c(-c2ccc(O)c(O)c2)oc2cc(O)cc(O)c12`, the inhibition in assay [4] was determined as 68%; in assay [5] it was 43%; in assay [6], 25%.
With `O=S(=O)(O)c1cc(O)c(/N=N/c2ccc3ccccc3c2O)c2ccccc12`, in assay [7], the inhibition worked out at 68%.
As for `COC(=O)C1=C(C)NC(C)=C(C(=O)OCCN(C)Cc2ccccc2)C1c1cccc([N+](=O)[O-])c1` (configuration not stated) [NICARDIPINE], the IC50 against Beta-lactamase [8] and on Beta-lactamase [3] was 20 µM throughout.
As for `Clc1ccc(CSC(Cn2ccnc2)c2ccc(Cl)cc2Cl)cc1` (configuration not stated) [SULCONAZOLE], inhibition at Beta-lactamase [3] was half-maximal at 14 µM (IC50).
On to `OB(O)c1cc2ccccc2s1`, for which the inhibition in assay [9] was 87%; in assay [10], 86%.
Compound `CC(=O)c1c(O)c(C)c(O)c(Cc2c(O)c3c(c(C(=O)/C=C/c4ccccc4)c2O)OC(C)(C)C=C3)c1O` [ROTTLERIN] gave an IC50 against Beta-lactamase [3] of 1.2 µM. Moreover, the results for the inhibition in assay [11] and in assay [12] were 90% and 5%, respectively.

The record behind these values is ChEMBL document CHEMBL1144937, “A specific mechanism of nonspecific inhibition” (J Med Chem, 2003).
